Laboratory results taken from ChEMBL document CHEMBL1154352, “Toll-like receptor 7 selective synthetic oligoribonucleotide agonists: synthesis and structure-activity relationship studies” (J Med Chem, 2009).
Activity calls are given as the source filed them. No cut-off for these calls is given here.

Tests used:
[1] = target: T1, Toll-like receptor 8 (Homo sapiens) (UniProt Q9NR97); test: Activation of human TLR8 expressed in HEK293XL assessed as fold induction of NF-kappaB activity at 50 ug/ml after 18 hrs by reporter gene assay relative to control
T1 sequence (whole entry): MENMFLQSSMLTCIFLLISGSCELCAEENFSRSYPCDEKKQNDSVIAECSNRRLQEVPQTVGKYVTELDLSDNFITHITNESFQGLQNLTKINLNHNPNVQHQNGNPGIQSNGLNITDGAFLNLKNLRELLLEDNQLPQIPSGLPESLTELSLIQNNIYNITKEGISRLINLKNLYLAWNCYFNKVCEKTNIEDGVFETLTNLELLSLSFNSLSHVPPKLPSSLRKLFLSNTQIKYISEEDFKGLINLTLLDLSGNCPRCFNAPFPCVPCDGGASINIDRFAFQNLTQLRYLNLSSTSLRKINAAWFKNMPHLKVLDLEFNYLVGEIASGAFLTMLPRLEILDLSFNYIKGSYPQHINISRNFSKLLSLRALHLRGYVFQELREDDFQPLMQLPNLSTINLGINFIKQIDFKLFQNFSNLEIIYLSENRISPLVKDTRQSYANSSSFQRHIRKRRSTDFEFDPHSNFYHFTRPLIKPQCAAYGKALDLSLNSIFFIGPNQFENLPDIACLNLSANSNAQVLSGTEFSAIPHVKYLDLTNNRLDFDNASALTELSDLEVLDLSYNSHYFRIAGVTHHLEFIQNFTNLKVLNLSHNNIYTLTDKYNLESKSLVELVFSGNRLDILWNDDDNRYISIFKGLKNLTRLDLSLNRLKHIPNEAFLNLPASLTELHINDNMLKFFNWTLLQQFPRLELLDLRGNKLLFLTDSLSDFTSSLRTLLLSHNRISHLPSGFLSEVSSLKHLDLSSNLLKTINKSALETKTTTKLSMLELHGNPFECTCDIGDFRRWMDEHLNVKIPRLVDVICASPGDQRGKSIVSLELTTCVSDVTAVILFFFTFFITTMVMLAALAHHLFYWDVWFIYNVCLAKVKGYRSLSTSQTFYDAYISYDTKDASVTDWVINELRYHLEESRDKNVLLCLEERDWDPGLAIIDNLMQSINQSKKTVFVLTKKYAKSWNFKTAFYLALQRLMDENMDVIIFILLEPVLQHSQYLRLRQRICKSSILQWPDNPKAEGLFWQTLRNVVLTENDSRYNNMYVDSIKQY
Summary of the method: (§1)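 HEK293 cells stably expressing human TLR7 or TLR8, transiently transfected with SEAP reporter plasmid; medium replaced, SIMRA compounds added, 18 h incubation. Supernatant SEAP measured by QuantiBlue; expressed as fold increase in NF-κB activity over PBS control. Tabulated data at 50 μg/mL, representative of three independent experiments.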

PBMC [2] = test: Immunomodulatory activity in human PBMC assessed as induction of TNFalpha at 100 ug/ml after 24 hrs; type: functional, cell-based
Summary of the method: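 Human PBMCs plated at 5 × 10^6 cells/mL; compounds dissolved in PBS added at various concentrations, 37 °C for 24 h. Supernatant cytokines/chemokines quantified with human Luminex multiplex kit.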

Splenocyte = test: Immunomodulatory activity in C57BL/6 mouse splenocytes bearing TLR7 receptor assessed as IL12 release at 100 ug/ml after 24 hrs by ELISA; type: functional, cell-based
Summary of the method: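 C57BL/6 splenocytes in RPMI 1640 with 10% FBS, penicillin/streptomycin, 2 mM L-glutamine, plated at 5 × 10^6 cells/mL; compounds in PBS added, 37 °C for 24 h. Supernatant IL-12 and IL-6 by ELISA; representative of three independent experiments.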

PBMC [3] = test: Immunomodulatory activity in human PBMC assessed as induction of IFN-alpha at 100 ug/ml after 24 hrs
[4] = target: T2, Toll-like receptor 7 (Homo sapiens) (UniProt Q9NYK1); test: Activation of human TLR7 expressed in HEK293XL assessed as fold induction of NF-kappaB activity at 50 ug/ml after 18 hrs by reporter gene assay relative to control; summary of the method: as §1
T2 sequence (whole entry): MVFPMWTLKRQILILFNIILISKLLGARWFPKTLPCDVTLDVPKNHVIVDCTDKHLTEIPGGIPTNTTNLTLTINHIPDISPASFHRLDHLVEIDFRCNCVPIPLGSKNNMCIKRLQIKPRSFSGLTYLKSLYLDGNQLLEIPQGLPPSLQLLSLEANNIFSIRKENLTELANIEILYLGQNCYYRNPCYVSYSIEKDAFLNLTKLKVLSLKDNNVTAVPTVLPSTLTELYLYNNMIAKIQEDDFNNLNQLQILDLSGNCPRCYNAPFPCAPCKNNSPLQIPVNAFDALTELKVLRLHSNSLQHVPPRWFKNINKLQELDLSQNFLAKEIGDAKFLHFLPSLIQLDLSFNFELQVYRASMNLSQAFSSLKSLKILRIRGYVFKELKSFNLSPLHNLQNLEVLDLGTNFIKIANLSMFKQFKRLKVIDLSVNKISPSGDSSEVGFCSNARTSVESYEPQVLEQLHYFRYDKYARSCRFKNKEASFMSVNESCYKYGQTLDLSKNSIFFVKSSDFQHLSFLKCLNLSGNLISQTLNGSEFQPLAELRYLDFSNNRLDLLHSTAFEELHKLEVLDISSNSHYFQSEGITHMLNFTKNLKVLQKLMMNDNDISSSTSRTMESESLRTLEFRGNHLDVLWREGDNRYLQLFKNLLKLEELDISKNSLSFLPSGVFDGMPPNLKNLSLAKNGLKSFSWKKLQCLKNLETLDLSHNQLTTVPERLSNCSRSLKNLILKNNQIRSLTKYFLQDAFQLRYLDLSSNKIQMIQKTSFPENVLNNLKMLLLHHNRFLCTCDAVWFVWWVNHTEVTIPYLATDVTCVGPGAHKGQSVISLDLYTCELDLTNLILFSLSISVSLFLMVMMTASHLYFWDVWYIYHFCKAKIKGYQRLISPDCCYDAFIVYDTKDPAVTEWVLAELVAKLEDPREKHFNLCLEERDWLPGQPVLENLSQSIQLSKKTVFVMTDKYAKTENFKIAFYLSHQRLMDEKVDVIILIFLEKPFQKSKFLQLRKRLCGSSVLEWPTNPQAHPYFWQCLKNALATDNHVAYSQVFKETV

[5] = target: Toll-like receptor 3 (Homo sapiens) (UniProt O15455); test: Activation of human TLR3 expressed in HEK293 assessed as induction of NF-kappaB activity reporter gene assay; type: cell-based
Toll-like receptor 3 (Homo sapiens), sequence (O15455 whole entry): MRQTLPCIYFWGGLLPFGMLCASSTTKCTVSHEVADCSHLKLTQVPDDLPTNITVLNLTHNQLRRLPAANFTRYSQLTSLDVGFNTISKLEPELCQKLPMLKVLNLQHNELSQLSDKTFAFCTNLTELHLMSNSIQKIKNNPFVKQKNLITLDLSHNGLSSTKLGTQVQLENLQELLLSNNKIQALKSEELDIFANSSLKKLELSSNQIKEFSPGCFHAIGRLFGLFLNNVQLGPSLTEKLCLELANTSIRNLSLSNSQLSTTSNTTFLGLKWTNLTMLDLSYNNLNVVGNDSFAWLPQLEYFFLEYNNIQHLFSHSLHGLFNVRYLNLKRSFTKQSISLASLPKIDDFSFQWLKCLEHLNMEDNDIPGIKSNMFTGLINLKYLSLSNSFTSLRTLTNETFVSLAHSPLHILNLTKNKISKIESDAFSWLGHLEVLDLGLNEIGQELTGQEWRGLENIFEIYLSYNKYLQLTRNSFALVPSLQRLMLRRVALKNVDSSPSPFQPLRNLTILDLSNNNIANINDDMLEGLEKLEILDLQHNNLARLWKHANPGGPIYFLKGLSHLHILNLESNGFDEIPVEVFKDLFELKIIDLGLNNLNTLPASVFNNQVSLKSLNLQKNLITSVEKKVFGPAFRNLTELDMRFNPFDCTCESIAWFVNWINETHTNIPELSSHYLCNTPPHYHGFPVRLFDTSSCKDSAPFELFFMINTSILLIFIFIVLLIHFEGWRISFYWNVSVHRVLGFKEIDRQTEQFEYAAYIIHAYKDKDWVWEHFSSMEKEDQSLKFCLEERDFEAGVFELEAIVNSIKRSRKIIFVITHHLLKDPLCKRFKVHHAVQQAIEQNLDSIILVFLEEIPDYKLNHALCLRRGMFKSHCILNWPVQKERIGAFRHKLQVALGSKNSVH

| SMILES | fold change (FC) [1] | Activity (PBMC [2]) [pg/mL] | Activity (Splenocyte) | IFN-alpha (PBMC [3]) [pg/mL] | fold change (FC) [4] | Activity [5] |
| --- | --- | --- | --- | --- | --- | --- |
| Nc1ccn([C@@H]2O[C@H](COP(=O)(S)O[C@H]3[C@@H](O)[C@H](n4cnc5c(N)ncnc54)O[C@@H]3COP(=O)(S)O[C@H]3[C@@H](O)[C@H](n4ccc5c(=O)[nH]c(N)nc54)O[C@@H]3COP(=O)(S)O[C@H]3[C@@H](O)[C@H](n4ccc(=O)[nH]c4=O)O[C@@H]3COP(=O)(S)O[C@H]3[C@@H](O)[C@H](n4ccc5c(=O)[nH]c(N)nc54)O[C@@H]3COP(=O)(S)O[C@H]3[C@@H](O)[C@H](n4cnc5c(N)ncnc54)O[C@@H]3COP(=O)(S)O[C@H]3[C@@H](O)[C@H](n4cnc5c(N)ncnc54)O[C@@H]3CO)[C@@H](OP(=O)(S)OC[C@H]3O[C@@H](n4ccc5c(=O)[nH]c(N)nc54)[C@H](O)[C@@H]3OP(=O)(S)OC[C@H]3O[C@@H](n4ccc(N)nc4=O)[C@H](O)[C@@H]3OP(=O)(S)OC[C@H]3O[C@@H](n4ccc(=O)[nH]c4=O)[C@H](O)[C@@H]3OP(=O)(S)OC[C@H]3O[C@@H](n4ccc(=O)[nH]c4=O)[C@H](O)[C@@H]3OP(=O)(S)OCC(O)COP(=O)(S)O[C@H]3[C@@H](O)[C@H](n4ccc(=O)[nH]c4=O)O[C@@H]3COP(=O)(S)O[C@H]3[C@@H](O)[C@H](n4ccc(=O)[nH]c4=O)O[C@@H]3COP(=O)(S)O[C@H]3[C@@H](O)[C@H](n4ccc(N)nc4=O)O[C@@H]3COP(=O)(S)O[C@H]3[C@@H](O)[C@H](n4ccc5c(=O)[nH]c(N)nc54)O[C@@H]3COP(=O)(S)O[C@H]3[C@@H](O)[C@H](n4ccc(N)nc4=O)O[C@@H]3COP(=O)(S)O[C@H]3[C@@H](O)[C@H](n4cnc5c(N)ncnc54)O[C@@H]3COP(=O)(S)O[C@H]3[C@@H](O)[C@H](n4ccc5c(=O)[nH]c(N)nc54)O[C@@H]3COP(=O)(S)O[C@H]3[C@@H](O)[C@H](n4ccc(=O)[nH]c4=O)O[C@@H]3COP(=O)(S)O[C@H]3[C@@H](O)[C@H](n4ccc5c(=O)[nH]c(N)nc54)O[C@@H]3COP(=O)(S)O[C@H]3[C@@H](O)[C@H](n4cnc5c(N)ncnc54)O[C@@H]3COP(=O)(S)O[C@H]3[C@@H](O)[C@H](n4cnc5c(N)ncnc54)O[C@@H]3CO)[C@H]2O)c(=O)n1 (some centres not stated) | 0.7 | 26.2 | Active | 204 | 22.6 | inactive |
| Nc1ccn([C@@H]2O[C@H](COP(=O)(S)O[C@H]3[C@@H](O)[C@H](n4cnc5c(N)ncnc54)O[C@@H]3COP(=O)(S)O[C@H]3[C@@H](O)[C@H](n4ccc5c(=O)[nH]c(N)nc54)O[C@@H]3COP(=O)(S)O[C@H]3[C@@H](O)[C@H](n4ccc(=O)[nH]c4=O)O[C@@H]3COP(=O)(S)O[C@H]3[C@@H](O)[C@H](n4ccc(=O)[nH]c4=O)O[C@@H]3COP(=O)(S)O[C@H]3[C@@H](O)[C@H](n4cnc5c(N)ncnc54)O[C@@H]3COP(=O)(S)O[C@H]3[C@@H](O)[C@H](n4cnc5c(N)ncnc54)O[C@@H]3CO)[C@@H](OP(=O)(S)OC[C@H]3O[C@@H](n4ccc5c(=O)[nH]c(N)nc54)[C@H](O)[C@@H]3OP(=O)(S)OC[C@H]3O[C@@H](n4ccc(N)nc4=O)[C@H](O)[C@@H]3OP(=O)(S)OC[C@H]3O[C@@H](n4ccc(=O)[nH]c4=O)[C@H](O)[C@@H]3OP(=O)(S)OC[C@H]3O[C@@H](n4ccc(=O)[nH]c4=O)[C@H](O)[C@@H]3OP(=O)(S)OCC(O)COP(=O)(S)O[C@H]3[C@@H](O)[C@H](n4ccc(=O)[nH]c4=O)O[C@@H]3COP(=O)(S)O[C@H]3[C@@H](O)[C@H](n4ccc(=O)[nH]c4=O)O[C@@H]3COP(=O)(S)O[C@H]3[C@@H](O)[C@H](n4ccc(N)nc4=O)O[C@@H]3COP(=O)(S)O[C@H]3[C@@H](O)[C@H](n4ccc5c(=O)[nH]c(N)nc54)O[C@@H]3COP(=O)(S)O[C@H]3[C@@H](O)[C@H](n4ccc(N)nc4=O)O[C@@H]3COP(=O)(S)O[C@H]3[C@@H](O)[C@H](n4cnc5c(N)ncnc54)O[C@@H]3COP(=O)(S)O[C@H]3[C@@H](O)[C@H](n4ccc5c(=O)[nH]c(N)nc54)O[C@@H]3COP(=O)(S)O[C@H]3[C@@H](O)[C@H](n4ccc(=O)[nH]c4=O)O[C@@H]3COP(=O)(S)O[C@H]3[C@@H](O)[C@H](n4ccc(=O)[nH]c4=O)O[C@@H]3COP(=O)(S)O[C@H]3[C@@H](O)[C@H](n4cnc5c(N)ncnc54)O[C@@H]3COP(=O)(S)O[C@H]3[C@@H](O)[C@H](n4cnc5c(N)ncnc54)O[C@@H]3CO)[C@H]2O)c(=O)n1 (some centres not stated) | 0.3 | 8.8 | Active | 193 | 20.9 | inactive |
